Reference: ChEMBL document CHEMBL3407478, “Development of a series of aryl pyrimidine kynurenine monooxygenase inhibitors as potential therapeutic agents for the treatment of Huntington's disease” (J Med Chem, 2015)
In brackets after ≈: the same amount, converted by molar mass. Each block holds one compound with its values, some of them ahead of it.

Tests used:
Liver microsome [1] = assay: Intrinsic clearance in rat liver microsomes assessed per mg of protein; type: ADME; set-up: unit not given here
Outline: (§1)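 Stability assessed in human, rat and mouse liver microsomes; intrinsic clearance expressed per mg microsomal protein.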

[2] = Aqueous solubility of the compound; type: physicochemical
Liver microsome [3] = assay: Intrinsic clearance in human liver microsomes assessed per mg of protein; type: ADME; set-up: unit not given here; outline: as §1
[4] = Lipophilicity, log P of the compound at pH 7; type: physicochemical; conditions: buffer
Liver = assay: Intrinsic clearance in mouse liver microsomes assessed per mg of protein; type: ADME; set-up: unit not given here; outline: as §1
[5] = target: T1, Kynurenine 3-monooxygenase (Rattus norvegicus, UniProt O88867); assay: Inhibition of rat KMO assessed as conversion of kynurenine to 3-hydroxykynurenine by LC-MS/MS analysis
Outline: (§2)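 Mitochondrial fractions from mouse or rat liver tissue used as KMO source. Conversion of kynurenine to 3-hydroxykynurenine quantified by LC-MS/MS; IC50 averaged from triplicate tests.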

[6] = Permeability from apical to basolateral side in human Caco2 cells; type: ADME, cell-based; conditions: Caco-2, read-out: permeability
[7] = Permeability from basolateral to apical side in human Caco2 cells; type: ADME, cell-based; conditions: Caco-2, read-out: permeability
[8] = target: T1, Kynurenine 3-monooxygenase; assay: Inhibition of KMO in rat microglia cells; type: cell-based
Outline: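 Freshly isolated neonatal rat microglial cultures, induced to express KMO by a pro-inflammatory protocol. Exogenous KYN added; conversion to 3-HK monitored by mass spectrometry.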

[9] = target: T2, Kynurenine 3-monooxygenase (Homo sapiens, UniProt O15229); assay: Inhibition of human KMO assessed as conversion of kynurenine to 3-hydroxykynurenine by LC-MS/MS analysis
[10] = target: Kynurenine 3-monooxygenase (Mus musculus, UniProt Q91WN4); assay: Inhibition of mouse KMO assessed as conversion of kynurenine to 3-hydroxykynurenine by LC-MS/MS analysis; outline: as §2
[11] = target: T2, Kynurenine 3-monooxygenase; assay: Inhibition of human KMO transfected in CHO cells assessed as conversion of kynurenine to 3-hydroxykynurenine by LC-MS/MS analysis; type: cell-based
[12] = target: T2, Kynurenine 3-monooxygenase; assay: Inhibition of KMO in human PBMC
[13] = target: T2, Kynurenine 3-monooxygenase; assay: Inhibition of KMO (unknown origin)

T2 sequence (O15229 whole entry): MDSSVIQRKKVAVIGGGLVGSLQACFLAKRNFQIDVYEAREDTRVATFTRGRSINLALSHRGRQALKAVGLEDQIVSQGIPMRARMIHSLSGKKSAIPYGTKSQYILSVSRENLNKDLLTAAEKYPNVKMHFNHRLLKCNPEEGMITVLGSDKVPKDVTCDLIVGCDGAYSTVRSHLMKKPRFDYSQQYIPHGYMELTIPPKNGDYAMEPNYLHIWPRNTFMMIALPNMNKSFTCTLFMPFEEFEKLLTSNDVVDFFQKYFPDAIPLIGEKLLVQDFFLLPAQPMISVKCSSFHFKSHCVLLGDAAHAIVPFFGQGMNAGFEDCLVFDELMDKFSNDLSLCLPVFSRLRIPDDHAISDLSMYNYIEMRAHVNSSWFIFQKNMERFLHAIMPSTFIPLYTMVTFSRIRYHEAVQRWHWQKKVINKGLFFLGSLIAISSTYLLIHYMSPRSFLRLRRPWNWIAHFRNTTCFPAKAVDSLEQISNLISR
T1 sequence (O88867 whole entry): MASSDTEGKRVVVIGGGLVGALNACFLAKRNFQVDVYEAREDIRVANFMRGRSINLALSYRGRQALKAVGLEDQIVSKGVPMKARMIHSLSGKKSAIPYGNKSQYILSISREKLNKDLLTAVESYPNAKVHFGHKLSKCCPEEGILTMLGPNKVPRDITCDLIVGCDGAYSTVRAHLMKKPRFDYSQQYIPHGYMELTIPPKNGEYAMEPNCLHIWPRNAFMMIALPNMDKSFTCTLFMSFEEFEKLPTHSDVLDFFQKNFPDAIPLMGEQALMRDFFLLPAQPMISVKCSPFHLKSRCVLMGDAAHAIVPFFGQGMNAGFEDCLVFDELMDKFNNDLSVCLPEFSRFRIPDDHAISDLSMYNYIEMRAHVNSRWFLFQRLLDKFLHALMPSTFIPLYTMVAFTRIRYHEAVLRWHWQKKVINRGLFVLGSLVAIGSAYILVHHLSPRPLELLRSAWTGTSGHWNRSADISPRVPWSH
Kynurenine 3-monooxygenase (Mus musculus, UniProt Q91WN4), sequence (Q91WN4 whole entry): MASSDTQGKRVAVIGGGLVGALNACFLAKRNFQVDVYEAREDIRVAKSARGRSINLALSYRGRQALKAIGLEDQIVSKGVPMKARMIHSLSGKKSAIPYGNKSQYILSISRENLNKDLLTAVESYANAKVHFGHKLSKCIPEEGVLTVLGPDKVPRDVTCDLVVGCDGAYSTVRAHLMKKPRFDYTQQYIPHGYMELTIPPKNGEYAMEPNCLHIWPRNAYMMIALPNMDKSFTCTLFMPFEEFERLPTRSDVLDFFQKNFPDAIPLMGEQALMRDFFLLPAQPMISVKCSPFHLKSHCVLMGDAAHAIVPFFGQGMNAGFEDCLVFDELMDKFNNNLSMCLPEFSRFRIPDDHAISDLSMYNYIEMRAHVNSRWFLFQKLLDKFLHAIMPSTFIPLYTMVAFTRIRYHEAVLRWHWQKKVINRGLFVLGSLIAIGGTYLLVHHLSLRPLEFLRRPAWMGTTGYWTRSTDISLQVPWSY

CLH (Liver microsome [1]): < 0.02 | solubility [2]: > 1000 µg/mL | CLH (Liver microsome [3]): < 0.02 | logD [4]: 1.19 | CLH (Liver): < 0.02
SMILES: O=C(O)c1cc(-c2ccc(OC3CCC3)c(Cl)c2)ncn1

IC50 [9]: > 10000 nM
SMILES: CS(=O)(=O)Nc1cc(-c2ccc(Cl)c(Cl)c2)ncn1

logD [4]: -0.34
SMILES: O=C(O)c1cc(-c2cccc(Cl)c2F)ncn1

IC50 [5]: 4.1 nM | solubility [2]: > 1000 µg/mL | Papp A→B [6]: 24 ×10⁻⁶ cm/s | Papp B→A [7]: 35.3 ×10⁻⁶ cm/s | logD [4]: 0.8 | IC50 [8]: 100 nM | IC50 [10]: 6.2 nM
SMILES: Cc1ccc(-c2cc(C(=O)O)ncn2)cc1Cl

IC50 [11]: 33 nM | IC50 [5]: 3.2 nM | IC50 [9]: 0.6 nM | IC50 [12]: 72 nM | solubility [2]: 740 µg/mL (≈ 2.75 mM) | Papp A→B [6]: 41.4 ×10⁻⁶ cm/s | Papp B→A [7]: 32.4 ×10⁻⁶ cm/s | logD [4]: 1.12 | IC50 [8]: 105 nM | IC50 [10]: 6 nM
SMILES: O=C(O)c1cc(-c2ccc(Cl)c(Cl)c2)ncn1

IC50 [9]: > 10000 nM
SMILES: O=C(Nc1cc(-c2ccc(Cl)c(Cl)c2)ncn1)c1ccccc1

logD [4]: 0.59
SMILES: COc1cc(-c2cc(C(=O)O)ncn2)ccc1Cl

IC50 [13]: 20 nM
SMILES: O=C(O)[C@H]1C[C@@H]1C(=O)c1ccc(Cl)c(Cl)c1

CLH (Liver microsome [1]): < 0.02 | solubility [2]: > 1000 µg/mL | CLH (Liver microsome [3]): < 0.02 | CLH (Liver): < 0.02
SMILES: O=C(O)c1cc(-c2ccc(OC3COC3)c(Cl)c2)ncn1

logD [4]: 0.4
SMILES: O=C(O)c1cc(-c2ccc(Cl)c(F)c2)ncn1

IC50 [9]: > 10000 nM
SMILES: CC(=O)Nc1cc(-c2ccc(Cl)c(Cl)c2)ncn1

logD [4]: 0.41
SMILES: O=C(O)c1cc(-c2ccc(F)c(Cl)c2)ncn1

CLH (Liver microsome [1]): < 0.02 | solubility [2]: > 1000 µg/mL | CLH (Liver microsome [3]): < 0.02 | CLH (Liver): < 0.02
SMILES: O=C(O)c1cc(-c2ccc(OCC3CC3)c(Cl)c2)ncn1

Second part, the compound before the results:

SMILES: O=C(O)c1cc(-c2ccc(Cl)cc2)ncn1
logD [4]: -0.11

SMILES: O=C(O)c1cc(-c2ccc(OC(F)(F)F)c(Cl)c2)ncn1
IC50 [5]: 17 nM | CLH (Liver microsome [1]): < 0.02 | solubility [2]: > 1000 µg/mL | CLH (Liver microsome [3]): < 0.02 | Papp A→B [6]: 10.5 ×10⁻⁶ cm/s | Papp B→A [7]: 17.1 ×10⁻⁶ cm/s | logD [4]: 1.77 | IC50 [8]: > 1000 nM | CLH (Liver): < 0.02

SMILES: O=C(O)c1cc(-c2ccc(F)c(C(F)(F)F)c2)ncn1
logD [4]: 0.45

SMILES: Cn1ccn(-c2cc(-c3ccc(Cl)c(Cl)c3)ncn2)c1=O
IC50 [9]: > 10000 nM

SMILES: Cn1nnc(-c2cc(-c3ccc(Cl)c(Cl)c3)ncn2)n1
IC50 [9]: > 10000 nM

SMILES: O=C(O)c1cc(-c2ccc(Cl)cc2F)ncn1
logD [4]: 0.44

SMILES: O=C(O)c1cc(-c2cc(Cl)c3occc3c2)ncn1
CLH (Liver microsome [1]): < 0.02 | solubility [2]: 820 µg/mL (≈ 2.99 mM) | CLH (Liver microsome [3]): < 0.02 | Papp A→B [6]: 21.9 ×10⁻⁶ cm/s | Papp B→A [7]: 41 ×10⁻⁶ cm/s | logD [4]: 0.85 | CLH (Liver): < 0.02

SMILES: COc1ccc(-c2cc(C(=O)O)ncn2)cc1Cl
solubility [2]: > 1000 µg/mL | Papp A→B [6]: 15.8 ×10⁻⁶ cm/s | Papp B→A [7]: 31.3 ×10⁻⁶ cm/s | logD [4]: 0.28

SMILES: O=C(O)c1cc(-c2ccc(C(F)(F)F)c(Cl)c2)ncn1
logD [4]: 1.35

SMILES: Cc1ccc(-c2cc(C(=O)O)ncn2)cc1F
logD [4]: -0.33

SMILES: O=C(O)c1cc(-c2ccc(F)c(F)c2)ncn1
IC50 [5]: 2 nM | solubility [2]: > 1000 µg/mL | Papp A→B [6]: 13.6 ×10⁻⁶ cm/s | Papp B→A [7]: 26 ×10⁻⁶ cm/s | logD [4]: -0.45 | IC50 [8]: 86 nM | IC50 [10]: 1.5 nM

SMILES: O=C(O)c1cc(-c2cccc(F)c2)ncn1
logD [4]: -0.8

SMILES: Clc1ccc(-c2cc(-n3ccnc3)ncn2)cc1Cl
IC50 [9]: > 10000 nM

SMILES: O=C(O)c1cc(-c2ccc(OC3CCCCC3)c(Cl)c2)ncn1
CLH (Liver microsome [1]): < 0.02 | solubility [2]: 500 µg/mL (≈ 1.5 mM) | CLH (Liver microsome [3]): < 0.02 | CLH (Liver): < 0.02

SMILES: Cc1cccc(-c2cc(C(=O)O)ncn2)c1
logD [4]: -0.19

SMILES: O=C(O)c1cc(-c2ccccc2)ncn1
logD [4]: -0.98

SMILES: CC(C)Oc1ccc(-c2cc(C(=O)O)ncn2)cc1Cl
CLH (Liver microsome [1]): < 0.02 | solubility [2]: > 1000 µg/mL | CLH (Liver microsome [3]): < 0.02 | Papp A→B [6]: 16.5 ×10⁻⁶ cm/s | Papp B→A [7]: 21.2 ×10⁻⁶ cm/s | logD [4]: 1.28 | CLH (Liver): < 0.02

SMILES: O=C(O)c1cc(-c2cccc(Cl)c2)ncn1
logD [4]: 0.12

SMILES: Clc1ccc(-c2cc(-n3cccn3)ncn2)cc1Cl
IC50 [9]: > 10000 nM

SMILES: O=c1[nH]ccn1-c1cc(-c2ccc(Cl)c(Cl)c2)ncn1
IC50 [9]: > 10000 nM

SMILES: O=C(O)c1cc(-c2cccc(C(F)(F)F)c2)ncn1
logD [4]: 0.36

SMILES: O=C(O)c1cc(-c2ccc(OC3CCCC3)c(Cl)c2)ncn1
CLH (Liver microsome [1]): < 0.02 | solubility [2]: > 1000 µg/mL | CLH (Liver microsome [3]): < 0.02 | Papp A→B [6]: 20.5 ×10⁻⁶ cm/s | Papp B→A [7]: 16.7 ×10⁻⁶ cm/s | logD [4]: 2.18 | CLH (Liver): < 0.02

SMILES: O=C(O)c1cc(-c2ccc(F)cc2F)ncn1
logD [4]: -0.88

SMILES: O=C(O)c1cc(-c2cc(Cl)cc(Cl)c2)ncn1
logD [4]: 1.15
